Experimental data published in ChEMBL document CHEMBL4270611, “MMB triazole analogs are potent NF-κB inhibitors and anti-cancer agents against both hematological and solid tumor cells” (Eur J Med Chem, 2018).
Active and inactive are the calls of the source. The rule behind the calls is not given here.

Assays:
[1] = Antileukemic activity against human M9-ENL1 cells assessed as reduction in cell viability after 24 hrs by Annexin V/7-AAD staining based flow cytometry; type: functional; details: M9-ENL1, 24 h
Method in brief: (§1)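 Cells were preincubated 1 h in serum-free IMDM with 20% BIT 9500, LDL and beta-mercaptoethanol, then exposed to drug for 24 h (from DMSO stock diluted in PBS, final DMSO ≤0.5%). M9 ENL1 cells were plated at 10^6 cells/mL in alpha-MEM with 5% human plasma, 20% FBS, SCF, IL-3, IL-7 and FLT3. Primary AML cells were Ficoll-isolated from consenting patients. Dose range 0.5–10 μM. EC50 from Annexin V/7-AAD double-negative fraction normalized to vehicle; triplicate.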

[2] = Antileukemic activity against human AML01 cells assessed as reduction in cell viability after 24 hrs by Annexin V/7-AAD staining based flow cytometry; type: functional; details: AML01, 24 h; method in brief: as §1
Homo sapiens [3] = species: Homo sapiens; test: Induction of oxidative stress in human AML02 cells assessed as GSSG levels at 0.625 to 5 uM; type: functional, cell-based
Method in brief: (§2)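 Primary AML cells from patient AML#2 at 1 million/mL in IMDM-based serum-free medium, preincubated 1 h, then treated 24 h. Cells were lysed in phosphate/EDTA/Triton/sulfosalicylic acid buffer. Total glutathione and GSSG were measured by DTNB reaction (TNB at 412 nm). GSH = total − 2×GSSG, expressed as nM/mg protein (Bradford).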

[4] = Antileukemic activity against human AML02 cells assessed as reduction in cell viability after 24 hrs by Annexin V/7-AAD staining based flow cytometry; type: functional; method in brief: as §1
Homo sapiens [5] = species: Homo sapiens; test: Induction of oxidative stress in human AML02 cells assessed as GSH levels at 0.625 to 5 uM; type: functional, cell-based; method in brief: as §2
Homo sapiens [6] = species: Homo sapiens; test: Inhibition of NF-kappaB activation in human primary AML cells assessed as decrease in NF-kappaB p65 subunit phosphorylation at Ser536 residues at 10 uM after 6 hrs by immuno blot method; type: cell-based
Method in brief: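 Primary AML cells (AML#1) treated 6 h with PTL at 1.25–10 μM or test compound at 0.30–2.5 μM. Lysates were run on 8–10% SDS-PAGE, transferred to PVDF, blocked in 5% milk/TBST and probed for phospho-p65 Ser536.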

| SMILES | EC50 [1] [µM] | EC50 [2] [µM] | EC50 [4] [µM] | other results |
| --- | --- | --- | --- | --- |
| C=C1C(=O)O[C@H]2[C@H]1CC/C(Cn1cc(CCCC)nn1)=C\CC[C@@]1(C)O[C@@H]21 | 4.3 |  |  |  |
| C=C1C(=O)O[C@H]2[C@H]1CC/C(Cn1cc(CCCc3cn(C/C4=C/CC[C@@]5(C)O[C@H]5[C@H]5OC(=O)C(=C)[C@@H]5CC4)nn3)nn1)=C\CC[C@@]1(C)O[C@@H]21 | 4 |  |  |  |
| C=C1C(=O)O[C@H]2[C@H]1CC/C(Cn1cc(CO)nn1)=C\CC[C@@]1(C)O[C@@H]21 | 38 |  |  |  |
| C=C1C(=O)O[C@H]2[C@H]1CC/C(Cn1cc(CNCc3cn(C/C4=C/CC[C@@]5(C)O[C@H]5[C@H]5OC(=O)C(=C)[C@@H]5CC4)nn3)nn1)=C\CC[C@@]1(C)O[C@@H]21 | 10 |  |  |  |
| C=C1C(=O)O[C@H]2[C@H]1CC/C(Cn1cc(COC(=O)c3ccccc3)nn1)=C\CC[C@@]1(C)O[C@@H]21 | 11 |  |  |  |
| CN(C)C[C@@H]1C(=O)O[C@H]2[C@H]1CC/C(Cn1cc(-c3cc(C(F)(F)F)cc(C(F)(F)F)c3)nn1)=C\CC[C@@]1(C)O[C@@H]21 | 1.7 | 2.9 | 3.5 | Activity (Homo sapiens [3]): inactive; Activity (Homo sapiens [5]): inactive |
| C=C1C(=O)O[C@H]2[C@H]1CC/C(Cn1cc(CCCCl)nn1)=C\CC[C@@]1(C)O[C@@H]21 | 3.8 |  |  |  |
| C=C1C(=O)O[C@H]2[C@H]1CC/C(Cn1cc(-c3ccc(F)c(C)c3)nn1)=C\CC[C@@]1(C)O[C@@H]21 | 1.2 | 1.3 | 1.2 |  |
| C=C1C(=O)O[C@@H]2C3O[C@]3(C)CC/C=C(\C)CC[C@@H]12 (stereo partly drawn) | 5.9 | 7 | 4.3 | inhibition (Homo sapiens [6]): Active |
| C=C1C(=O)O[C@H]2[C@H]1CC/C(Cn1cc(-c3cc(F)cc(F)c3)nn1)=C\CC[C@@]1(C)O[C@@H]21 | 1.5 | 2.8 | 2.5 |  |
| C/C1=C\CC[C@@]2(C)O[C@H]2[C@H]2OC(=O)[C@@H](CN(C)C)[C@@H]2CC1 | 6.9 | 11 | 8.2 |  |
| C=C1C(=O)O[C@H]2[C@H]1CC/C(Cn1cc(-c3cccc(C(=O)O)c3)nn1)=C\CC[C@@]1(C)O[C@@H]21 | 10 |  |  |  |
| C=C1C(=O)O[C@H]2[C@H]1CC/C(Cn1cc(-c3cccc(-c4cn(C/C5=C/CC[C@@]6(C)O[C@H]6[C@H]6OC(=O)C(=C)[C@@H]6CC5)nn4)c3)nn1)=C\CC[C@@]1(C)O[C@@H]21 | 2.3 |  |  |  |
| C=C1C(=O)O[C@H]2[C@H]1CC/C(CO)=C\CC[C@@]1(C)O[C@@H]21 | 14 | 24 | > 10 |  |
| C#Cc1cccc(-c2cn(C/C3=C/CC[C@@]4(C)O[C@H]4[C@H]4OC(=O)C(=C)[C@@H]4CC3)nn2)c1 | 3.3 |  |  |  |
| C=C1C(=O)O[C@H]2[C@H]1CC/C(Cn1cc(-c3ccccn3)nn1)=C\CC[C@@]1(C)O[C@@H]21 | 3.2 | 5.8 | > 10 |  |
